From PubChem BioAssay AID2805 (Sanford-Burnham Center for Chemical Genomics, 2010) come the findings set out here.

Each structure is given as a SMILES string. Screen size: about 330,000 compounds; about 780 (0.24%) were called active. This excerpt belongs to a sample that is enriched for actives. A number with no mark means an inactive call.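 How the source made its calls: active means activation factor of at least 2 at 20 µM; inactive means the rest.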

This assay concerns intestinal alkaline phosphatase [Mus musculus]. As to the kind of experiment: mouse intestinal phosphatase enzyme activation – biochemical, luminescence, uHTS, primary screen (AID 2805). The conditions noted are these: muIAP, CDP-Star luminescence, 30 min; at 10 µM; hits give high values; 1 = vehicle-only enzyme signal, 0 = enzyme-free wells. In outline: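 also added = chemiluminescent substrate CDP-Star | test system = mouse IAP enzyme | signal = chemiluminescence readout | compound = DMSO-dissolved test compounds | incubation = 30 min at room temperature | benchmarks = DMSO wells, no-enzyme wells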
Regarding `Cc1ccoc1C(=O)Nc1cccc(Oc2ccccc2)c1`, the activation factor is 0.9.
With `N#CCCCn1c(O)c(N=NC(=O)C(O)c2ccccc2)c2ccccc21` (centres undefined), the activation factor was 0.987.
Then `COc1cccc(N(Cc2nnc3n2CCCCC3)C(=O)Nc2ccccc2F)c1`, with 1.08; and `O=C(Nc1cccc(-c2cscn2)c1)C1CCN(Cc2ccsc2)CC1`, with 1.47.
For `C#CCOCCOCCOCCNc1nc(N2CCN(C(=O)[C@H](CCCN=C(N)N)n3cc(C(N)[C@@H](C)CC)nn3)CC2)nc(N2CCN(C(=O)[C@H](CO)n3cc([C@@H](N)C(C)C)nn3)CC2)n1` (some centres undefined) the value was 0.988.
Then `CCc1ccc(-n2c(SCc3cc(=O)n4cc(Br)ccc4n3)nc3[nH]ncc3c2=O)cc1`, with 0.976; and `CS(=O)(=O)Nc1ccc(C(=O)N2CCCC2)cc1`, with 0.947; and `COc1cccc(N(C(=O)c2ccn[nH]2)C2(C(=O)Nc3c(C)cccc3C)CCCCC2)c1`, with 3.3 (active).
As for `O=C(NCc1ccccc1)c1ccc(S(=O)(=O)Nc2cccc(C(F)(F)F)c2)cc1`, the activation factor is 0.856.
For `CC(=O)N(CC(O)CO)c1c(I)c(C(=O)NCC(O)CO)c(I)c(C(=O)NCC(O)CO)c1I` (centres undefined) the value was 1.05.
Regarding `COc1ccc(C)cc1NC(=O)NCCCCc1ccccc1`, the activation factor is 1.36.
Then `Cc1ccccc1N1CCN(CCCN2C(=O)C3CCCCN3C2=O)CC1` (centres undefined), with 1.05; and `Cc1cc(C)cc(NC(=O)NC2CCN(CC(=O)Nc3cccc(Cl)c3C)CC2)c1`, with 5.45 (active).
As to `O=C(Cn1cnc2ccccc2c1=O)NCC1COc2ccccc2O1` (centres undefined), the activation factor was 0.99.
For `O=C(COc1ccccc1F)NNC(=O)c1cc(Br)ccc1Cl` the value was 0.932.
For `C=C(Br)Cn1c(CCCC)nc2ccccc21` the value was 0.968; for `O=C(NCc1ccc2c(c1)OCO2)C12CC3CC(CC(C3)C1)C2`, 0.999.
For `CCOC(=O)c1cccc(NC(=O)CN(c2ccc(C)cc2)S(=O)(=O)c2c(C)noc2C)c1` the value was 1.37; for `Cc1noc(C)c1S(=O)(=O)N(CC(=O)Nc1ccc2c(c1)OCCO2)c1ccc(C(C)C)cc1`, 2.03 (active).
`CC(C)c1nc(SCC(=O)NC(=O)NC(C)(C)C)n[nH]1`: the activation factor was 1.
`COc1cc(NC(=O)Nc2ccc(C)cc2)cc([N+](=O)[O-])c1`: the activation factor was 0.983.
As to `S=C(Nc1ccc(Br)cc1)NC1CCN(Cc2ccccc2)CC1`, the activation factor was 1.46.
For `S=C(NCc1cccs1)Nc1ccc(Cl)cc1` the value was 1.5; for `S=C(NCC1COc2ccccc2O1)Nc1ccc(Br)cc1` (centres undefined), 3.2 (active).
On to `Cc1ccc(C(=O)c2coc3ccc(O)c(CN(C)C)c23)cc1`, for which the activation factor is 1.09.
For `O=C(CSc1cccc[n+]1[O-])NCCCc1ccccc1` the value was 1.02; for `c1ccc(CCN2CN=C(Nc3nc4ccccc4o3)NC2)cc1`, 0.958.
Regarding `N#Cc1c(C(F)(F)F)cc(-c2cccs2)nc1N1CCCCC1`, the activation factor was 1.01.
Then `CCc1ccc(NC(=O)NC(C)c2ccc3c(c2)OCO3)cc1` (centres undefined), with 2.38 (active).
